Converted amounts (≈) assume the structure as drawn.
Legend:
[1] = Volume distribution in Male Sprague-Dawley Rat (8.98 mg/kg iv); type: ADME, organism-based; conditions: in vivo, read-out: Vss
How it was run: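 Male Sprague-Dawley rats given the compound intravenously. Intact compound in plasma was measured by HPLC-UV after protein-precipitation sample preparation.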

Homo sapiens = species on record: Homo sapiens; assay: Compound was evaluated for metabolic stability via In vitro Human 5E6 cell at 25 uM concentration; type: functional
CYP2D6 [2] = biological target: T1, CYP2D6 (Homo sapiens, UniProt P10635); assay: Inhibition of heterologously expressed human Cytochrome P450 2D6 at 10 uM; type: ADME; parameters: scale not given: the % may be the effect or the level left; conditions: read-out: Control of P-450 marker
How it was run: (§1)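 Human cDNA-expressed CYP1A2, 2C9, 2D6 and 3A4 microsomes incubated with compound at 10 or 100 µM plus CYP marker substrates. Marker metabolite formation quantified by HPLC with radiochemical detection and expressed as % of control, mean ± SD of triplicates.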

CYP3A4 [3] = biological target: T2, CYP3A4 (Homo sapiens, UniProt P08684); assay: Inhibition of heterologously expressed human Cytochrome P450 3A4 at 10 uM; type: ADME; parameters: scale not given: the % may be the effect or the level left; conditions: read-out: Control of P-450 marker; how it was run: as §1
Escherichia coli = assay: In vitro minimum inhibitory concentration (MIC) against Escherichia coli UC6674; type: functional
How it was run: (§2)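 MIC determined by standard broth microdilution, defined as the lowest drug concentration (µg/mL) inhibiting visible growth.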

[4] = Harmonic mean apparent terminal disposition half-life [t1/2beta (h)] in Male Sprague-Dawley Rat at dose 8.98 (mg/kg iv); type: ADME, organism-based; conditions: in vivo, read-out: T1/2 beta (converted)
How it was run: (§3)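 Male Sprague-Dawley rats dosed intravenously or orally. Intact compound measured in plasma by HPLC-UV after protein-precipitation sample preparation. Half-life reported as harmonic mean apparent terminal disposition half-life. Bioavailability is absolute oral bioavailability. Some comparator values are archival data.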

CYP2C9 [5] = biological target: T3, CYP2C9 (Homo sapiens, UniProt P11712); assay: Inhibition of heterologously expressed human Cytochrome P450 2C9 at 10 uM; type: ADME; parameters: scale not given: the % may be the effect or the level left; conditions: read-out: Control of P-450 marker; how it was run: as §1
[6] = Cmax value in Male Sprague-Dawley Rat at dose 8.98 (mg/kg iv); type: ADME, organism-based; parameters: dose 8.98 mg/kg, route intravenous; conditions: in vivo; how it was run: as §3
Moraxella catarrhalis = assay: In vitro minimum inhibitory concentration (MIC) against Moraxella catarrhalis UC30610; type: functional; how it was run: as §2
Staphylococcus aureus [7] = assay: In vitro minimum inhibitory concentration (MIC) against Staphylococcus aureus UC9213; type: functional; how it was run: as §2
Mus musculus = assay: In Vivo effective dose required for antibacterial activity in a systemic mouse infection model (SMIM) upon oral administration against Staphylococcus aureus UC9213; type: functional
How it was run: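 Compound was given orally at 1 and 5 h after infection. Deaths were monitored for at least 6 days, and ED50 (dose curing 50% of mice) was calculated by probit analysis.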

Haemophilus influenzae = assay: In vitro minimum inhibitory concentration (MIC) against Haemophilus influenzae UC30063; type: functional; how it was run: as §2
CYP2D6 [8] = biological target: T1, CYP2D6; assay: Inhibition of heterologously expressed human Cytochrome P450 2D6 at 100 uM; type: ADME; parameters: scale not given: the % may be the effect or the level left; conditions: read-out: Control of P-450 marker; how it was run: as §1
[9] = Tmax value in Male Sprague-Dawley Rat at dose 48.9 (mg/kg po) [tmax (h)]; type: ADME, organism-based; conditions: in vivo; how it was run: as §3
CYP2C9 [10] = biological target: T3, CYP2C9; assay: Inhibition of heterologously expressed human Cytochrome P450 2C9 at 100 uM; type: ADME; parameters: scale not given: the % may be the effect or the level left; conditions: read-out: Control of P-450 marker; how it was run: as §1
[11] = system: Staphylococcus epidermidis; assay: In vitro minimum inhibitory concentration (MIC) against Staphylococcus epidermidis UC12084; type: functional; how it was run: as §2
Rattus norvegicus = species on record: Rattus norvegicus; assay: Compound was evaluated for metabolic stability via In vitro Rat 5E6 cell at 50 uM concentration; type: functional
[12] = Plasma clearance in Male Sprague-Dawley Rat (48.9 mg/kg po); type: ADME, organism-based; how it was run: as §3
Staphylococcus aureus [13] = assay: In vitro minimum inhibitory concentration (MIC) against Staphylococcus aureus UC12673; type: functional; how it was run: as §2
[14] = Absolute oral bioavailability in Male Sprague-Dawley Rat (8.98 mg/kg iv); type: ADME, organism-based; conditions: in vivo; how it was run: as §3
[15] = Harmonic mean apparent terminal disposition half-life [t1/2beta (h)] in Male Sprague-Dawley Rat at dose 48.9 (mg/kg po); type: ADME, organism-based; conditions: in vivo, read-out: T1/2 beta (converted); how it was run: as §3
Enterococcus faecalis = assay: In vitro minimum inhibitory concentration (MIC) against Enterococcus faecalis UC9217; type: functional; how it was run: as §2
[16] = Absolute oral bioavailability in Male Sprague-Dawley Rat (48.9 mg/kg po); type: ADME, organism-based; conditions: in vivo; how it was run: as §3
Streptococcus pneumoniae = assay: In vitro minimum inhibitory concentration (MIC) against Streptococcus pneumoniae UC9912; type: functional; how it was run: as §2
CYP1A2 [17] = biological target: T4, CYP1A2 (Homo sapiens, UniProt P05177); assay: Inhibition of heterologously expressed human Cytochrome P450 1A2 at 100 uM; type: ADME; parameters: scale not given: the % may be the effect or the level left; conditions: read-out: Control of P-450 marker; how it was run: as §1
T4 sequence (P05177 whole entry): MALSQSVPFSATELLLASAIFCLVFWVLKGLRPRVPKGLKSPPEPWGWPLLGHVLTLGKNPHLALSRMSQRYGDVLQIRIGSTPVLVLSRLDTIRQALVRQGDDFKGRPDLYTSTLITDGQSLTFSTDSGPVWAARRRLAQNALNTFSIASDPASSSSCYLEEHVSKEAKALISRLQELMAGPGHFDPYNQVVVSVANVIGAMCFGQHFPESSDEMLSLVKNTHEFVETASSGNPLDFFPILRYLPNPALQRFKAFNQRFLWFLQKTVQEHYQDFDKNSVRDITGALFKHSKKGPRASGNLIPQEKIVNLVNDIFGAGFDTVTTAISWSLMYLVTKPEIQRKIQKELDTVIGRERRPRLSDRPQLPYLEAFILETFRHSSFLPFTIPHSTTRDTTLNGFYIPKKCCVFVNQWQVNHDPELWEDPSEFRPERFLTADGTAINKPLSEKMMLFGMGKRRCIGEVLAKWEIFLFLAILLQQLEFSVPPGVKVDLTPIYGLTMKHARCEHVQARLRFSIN

[18] = Plasma clearance in Male Sprague-Dawley Rat (8.98 mg/kg iv); type: ADME, organism-based; how it was run: as §3
CYP1A2 [19] = biological target: T4, CYP1A2; assay: Inhibition of heterologously expressed human Cytochrome P450 1A2 at 10 uM; type: ADME; parameters: scale not given: the % may be the effect or the level left; conditions: read-out: Control of P-450 marker; how it was run: as §1
[20] = Cmax value in Male Sprague-Dawley Rat at dose 48.9 (mg/kg po); type: ADME, organism-based; parameters: dose 48.9 mg/kg, route oral; conditions: in vivo; how it was run: as §3
CYP3A4 [21] = biological target: T2, CYP3A4; assay: Inhibition of heterologously expressed human Cytochrome P450 3A4 at 100 uM; type: ADME; parameters: scale not given: the % may be the effect or the level left; conditions: read-out: Control of P-450 marker; how it was run: as §1

T3 sequence (P11712 whole entry): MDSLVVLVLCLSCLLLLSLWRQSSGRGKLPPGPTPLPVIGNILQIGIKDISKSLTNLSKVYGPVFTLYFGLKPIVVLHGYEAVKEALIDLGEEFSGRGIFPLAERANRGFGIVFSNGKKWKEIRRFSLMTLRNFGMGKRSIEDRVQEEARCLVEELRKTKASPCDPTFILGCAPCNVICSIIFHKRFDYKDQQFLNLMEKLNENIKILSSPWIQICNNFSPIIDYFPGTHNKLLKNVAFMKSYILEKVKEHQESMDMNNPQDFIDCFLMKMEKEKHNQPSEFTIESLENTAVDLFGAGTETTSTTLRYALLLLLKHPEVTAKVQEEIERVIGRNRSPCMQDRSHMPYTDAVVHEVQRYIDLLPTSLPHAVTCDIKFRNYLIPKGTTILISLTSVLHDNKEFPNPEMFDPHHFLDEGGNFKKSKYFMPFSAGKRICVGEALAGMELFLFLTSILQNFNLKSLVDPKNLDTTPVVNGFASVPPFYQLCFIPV
T2 sequence (P08684 whole entry): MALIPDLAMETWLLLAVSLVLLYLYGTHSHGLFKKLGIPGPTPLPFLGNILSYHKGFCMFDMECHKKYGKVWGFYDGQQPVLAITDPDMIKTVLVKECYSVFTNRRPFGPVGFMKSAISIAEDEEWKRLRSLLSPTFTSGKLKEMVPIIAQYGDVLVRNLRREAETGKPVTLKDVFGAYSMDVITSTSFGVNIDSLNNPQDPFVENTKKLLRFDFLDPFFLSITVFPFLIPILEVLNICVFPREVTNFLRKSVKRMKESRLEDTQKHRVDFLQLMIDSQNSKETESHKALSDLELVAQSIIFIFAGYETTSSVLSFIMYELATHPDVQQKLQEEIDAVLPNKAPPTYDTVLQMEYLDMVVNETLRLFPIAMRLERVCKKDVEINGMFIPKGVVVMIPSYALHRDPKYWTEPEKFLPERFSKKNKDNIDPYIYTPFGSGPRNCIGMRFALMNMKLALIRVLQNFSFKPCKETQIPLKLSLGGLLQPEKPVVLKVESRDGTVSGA
T1 sequence (P10635 whole entry): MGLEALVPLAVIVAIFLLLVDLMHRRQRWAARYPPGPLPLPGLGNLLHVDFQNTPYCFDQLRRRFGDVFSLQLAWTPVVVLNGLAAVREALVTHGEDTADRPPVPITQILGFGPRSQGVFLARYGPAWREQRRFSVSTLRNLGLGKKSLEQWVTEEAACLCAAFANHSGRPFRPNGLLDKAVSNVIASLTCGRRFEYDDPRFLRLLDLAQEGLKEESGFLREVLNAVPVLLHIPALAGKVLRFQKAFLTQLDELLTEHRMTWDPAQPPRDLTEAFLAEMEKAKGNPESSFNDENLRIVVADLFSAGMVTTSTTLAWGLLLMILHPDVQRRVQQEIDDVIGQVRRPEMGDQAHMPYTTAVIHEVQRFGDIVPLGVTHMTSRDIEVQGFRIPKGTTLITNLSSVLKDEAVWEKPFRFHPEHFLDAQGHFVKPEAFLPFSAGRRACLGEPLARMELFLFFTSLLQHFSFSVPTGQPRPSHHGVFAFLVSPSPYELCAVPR

## CC(=O)NC[C@H]1CC(c2ccc(N3CCOCC3)c(F)c2)=NO1
[1]
  Vd: 0.6 L/kg
Homo sapiens
  Remaining at 40 min: 100%
CYP2D6 [2]
  activity at 10 µM: 101%
CYP3A4 [3]
  activity at 10 µM: 88.9%
Escherichia coli
  MIC: > 16 mg/L
[4]
  half-life: 28.2 min
CYP2C9 [5]
  activity at 10 µM: 92.1%
[6]
  Cmax: 17.7 µg/mL
Moraxella catarrhalis
  MIC: 16 mg/L (≈ 49.8 µM)
Staphylococcus aureus [7]
  MIC: 4 mg/L (≈ 12.4 µM)
Mus musculus
  ED50: 16.5 mg/kg
Haemophilus influenzae
  MIC: > 16 mg/L
CYP2D6 [8]
  activity at 100 µM: 103%
[9]
  Tmax: 192 min
CYP2C9 [10]
  activity at 100 µM: 95.8%
[11]
  MIC: 2 mg/L (≈ 6.22 µM)
Rattus norvegicus
  Remaining at 40 min: 87%
[12]
  CL/F: 0.516 L/h/kg
Staphylococcus aureus [13]
  MIC: 4 mg/L (≈ 12.4 µM)
[14]
  bioavailability: 100%
[15]
  half-life: 36 min
Enterococcus faecalis
  MIC: 8 mg/L (≈ 24.9 µM)
[16]
  bioavailability: 143%
Streptococcus pneumoniae
  MIC: 1 mg/L (≈ 3.11 µM)
CYP1A2 [17]
  activity at 100 µM: 102%
[18]
  clearance: 0.744 L/h/kg
CYP1A2 [19]
  activity at 10 µM: 100%
[20]
  Cmax: 12.2 µg/mL
CYP3A4 [21]
  activity at 100 µM: 92.1%
